Measurements: ChEMBL document CHEMBL3272259, “Nitroimidazoles with antibacterial activity against Neisseria gonorrhoeae” (1977)
In brackets after ≈: the same amount, converted by molar mass. Activity calls are given as the source filed them. The rule behind the calls is not given here.

Tests used:
[1] = test system: Bacteroides fragilis; test: Antibacterial activity against Bacteroides fragilis ATCC 23745 after 24 hrs by ten-fold serial dilution method; type: functional; conditions: ATCC 23745, 24 h
How it was run: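 Grown in Fluid Thioglycollate Broth and incubated 24 h at 37 °C. Growth was read by eye, and the MIC (µg/mL) is the lowest concentration that prevented visible growth.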

[2] = test system: Trichomonas vaginalis; test: Antibacterial activity against Trichomonas vaginalis ATCC 30001 after 48 hrs by ten-fold serial dilution method; type: functional; conditions: ATCC 30001, 48 h
How it was run: (§1)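 Trichomonads were cultured in Diamond medium with 5% serum and incubated 48 h at 37 °C. Cultures were examined microscopically for motile cells, and the MIC (µg/mL) is the lowest concentration giving no motile organisms.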

[3] = test system: Neisseria gonorrhoeae; test: Antibacterial activity against Neisseria gonorrhoeae ATCC 19424 after 48 hrs by ten-fold serial dilution method; type: functional; conditions: ATCC 19424, 48 h
How it was run: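 Tested on chocolate agar made from GC agar base with hemoglobin and Supplement C, incubated 48 h at 37 °C. Plates were checked visually, and the MIC (µg/mL) is the lowest concentration with no visible growth.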

[4] = test system: Pentatrichomonas hominis; test: Antibacterial activity against Pentatrichomonas hominis ATCC 30000 after 48 hrs by ten-fold serial dilution method; type: functional; conditions: ATCC 30000, 48 h; how it was run: as §1
[5] = test system: Clostridium perfringens; test: Antibacterial activity against Clostridium perfringens ATCC 13124 after 24 hrs by ten-fold serial dilution method; type: functional; conditions: ATCC 13124, 24 h
How it was run: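 Grown in Fluid Thioglycollate Broth and incubated 24 h at 37 °C. Growth was checked by eye after incubation. MIC was taken as the lowest concentration, in μg/mL, that prevented visible growth.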

[6] = test system: Tritrichomonas foetus; test: Antibacterial activity against Tritrichomonas foetus 1002-96-27 after 48 hrs by ten-fold serial dilution method; type: functional; conditions: 1002-96-27, 48 h; how it was run: as §1
[7] = test system: Candida albicans; test: Antifungal activity against Candida albicans; type: functional, organism-based

Row | Structure (SMILES) | MIC [1] [µg/mL] | MIC [2] [µg/mL] | MIC [3] [µg/mL] | MIC [4] [µg/mL] | MIC [5] [µg/mL] | MIC [6] [µg/mL] | Activity [7]
1 | Cn1c([N+](=O)[O-])cnc1SCCCCOc1ccc(C(=O)O)cc1 | 10 (≈ 28.5 µM) | 1 (≈ 2.85 µM) | 100 (≈ 285 µM) | 1 (≈ 2.85 µM) | 10 (≈ 28.5 µM) | 1 (≈ 2.85 µM) | inactive
2 | Cn1c([N+](=O)[O-])cnc1SCCCCCCCCCC(=O)O | 10 (≈ 30.4 µM) | 10 (≈ 30.4 µM) | 0.1 (≈ 0.304 µM) | 1 (≈ 3.04 µM) | 10 (≈ 30.4 µM) | 1 (≈ 3.04 µM) | inactive
3 | Br.Cn1ccnc1SCCCCOc1ccccc1 | > 100 | > 100 | 100 | > 100 | > 100 | > 100 | inactive
4 | Cn1c([N+](=O)[O-])cnc1S(=O)(=O)CCC(=O)O | > 100 | 100 (≈ 380 µM) | 100 (≈ 380 µM) | 100 (≈ 380 µM) | > 100 | 100 (≈ 380 µM) | inactive
5 | Cn1c([N+](=O)[O-])cnc1S(=O)(=O)CCCCCCCOc1ccccc1[N+](=O)[O-] | > 100 | > 100 | > 100 | > 100 | > 100 | > 100 | inactive
6 | CCOC(=O)c1ccc(OCCCCSc2nccn2C)cc1 [listing 1 of 2 here] | – | – | – | – | – | – | inactive
7 | Cn1c([N+](=O)[O-])cnc1[S+]([O-])CCOc1ccc(C(=O)O)cc1 (stereo unspecified) | 100 (≈ 295 µM) | 100 (≈ 295 µM) | 100 (≈ 295 µM) | 100 (≈ 295 µM) | 100 (≈ 295 µM) | 100 (≈ 295 µM) | inactive
8 | CCOC(=O)c1ccc(OCCCCCCSc2ncc([N+](=O)[O-])n2C)c([N+](=O)[O-])c1 | 10 (≈ 22.1 µM) | 10 (≈ 22.1 µM) | > 100 | 10 (≈ 22.1 µM) | 100 (≈ 221 µM) | 100 (≈ 221 µM) | inactive
9 | Cn1ccnc1SCCCCC(=O)O | > 100 | > 100 | > 100 | > 100 | > 100 | > 100 | inactive
10 | Cn1c([N+](=O)[O-])cnc1SCCCCCCCCCCCC(=O)O | 100 (≈ 280 µM) | 10 (≈ 28 µM) | > 100 | 10 (≈ 28 µM) | > 100 | 10 (≈ 28 µM) | inactive
11 | Br.Cn1ccnc1SCCOc1ccc(C#N)cc1 | > 100 | > 100 | > 100 | > 100 | > 100 | > 100 | –
12 | Cn1c([N+](=O)[O-])cnc1SCCOc1ccc(C(=O)[O-])cc1.[Na+] | 1 | 1 | 1 | 1 | 10 | 10 | –
13 | COC(=O)CCCCCCCCCCS(=O)(=O)c1ncc([N+](=O)[O-])n1C | > 100 | > 100 | > 100 | > 100 | > 100 | > 100 | inactive
14 | Cn1ccnc1SCCOc1ccc(C#N)cc1 [listing 1 of 2 here] | – | – | – | – | – | – | inactive
15 | Cn1c([N+](=O)[O-])cnc1SCCOc1ccc(C(=O)O)cc1 [listing 1 of 2 here] | 10 (≈ 30.9 µM) | 1 (≈ 3.09 µM) | 1 (≈ 3.09 µM) | 1 (≈ 3.09 µM) | 10 (≈ 30.9 µM) | 1 (≈ 3.09 µM) | –
16 | Cn1c([N+](=O)[O-])cnc1[S+]([O-])CCCCCCCOc1ccccc1[N+](=O)[O-] (stereo unspecified) | 100 (≈ 244 µM) | 100 (≈ 244 µM) | > 100 | 100 (≈ 244 µM) | > 100 | 100 (≈ 244 µM) | inactive
17 | Cn1ccnc1SCCOc1ccc(C#N)cc1 [listing 2 of 2 here] | > 100 | > 100 | > 100 | > 100 | > 100 | > 100 | –
18 | CCOC(=O)c1ccc(OCCCCCCCCCCSc2ncc([N+](=O)[O-])n2C)c([N+](=O)[O-])c1 | 10 (≈ 19.7 µM) | 10 (≈ 19.7 µM) | > 100 | 10 (≈ 19.7 µM) | > 100 | 10 (≈ 19.7 µM) | inactive
19 | Cc1ncc([N+](=O)[O-])n1CCO [METRONIDAZOLE] | 1 (≈ 5.84 µM) | 10 (≈ 58.4 µM) | > 100 | 1 (≈ 5.84 µM) | 10 (≈ 58.4 µM) | 1 (≈ 5.84 µM) | inactive
20 | Br.Cn1ccnc1SCCOc1ccc([N+](=O)[O-])cc1 | > 100 | > 100 | 100 | > 100 | > 100 | > 100 | inactive
21 | Cn1c([N+](=O)[O-])cnc1SCCCCC(=O)O | 1 (≈ 3.86 µM) | 1 (≈ 3.86 µM) | 1 (≈ 3.86 µM) | 1 (≈ 3.86 µM) | – | 1 (≈ 3.86 µM) | inactive

Row | Structure (SMILES) | MIC [1] [µg/mL] | MIC [2] [µg/mL] | MIC [3] [µg/mL] | MIC [4] [µg/mL] | MIC [5] [µg/mL] | MIC [6] [µg/mL] | Activity [7]
22 | COC(=O)CCCCCCCCCCSc1ncc([N+](=O)[O-])n1C | > 100 | > 100 | > 100 | > 100 | > 100 | > 100 | inactive
23 | Cn1c([N+](=O)[O-])cnc1SCCCCCCCCCCCCCCCC(=O)O | > 100 | 100 (≈ 242 µM) | > 100 | 100 (≈ 242 µM) | > 100 | 100 (≈ 242 µM) | inactive
24 | Cn1c([N+](=O)[O-])cnc1[S+]([O-])CCCCCCCCCCC(=O)O (stereo unspecified) | > 100 | 10 (≈ 27.8 µM) | 100 (≈ 278 µM) | 100 (≈ 278 µM) | > 100 | 100 (≈ 278 µM) | inactive
25 | Cn1c([N+](=O)[O-])cnc1[S+]([O-])CCCCC(=O)O (stereo unspecified) | 100 (≈ 363 µM) | 100 (≈ 363 µM) | 100 (≈ 363 µM) | 100 (≈ 363 µM) | > 100 | > 100 | inactive
26 | Cn1ccnc1SCCOc1ccc(C(=O)O)cc1 | > 100 | > 100 | > 100 | > 100 | > 100 | > 100 | inactive
27 | Cn1c([N+](=O)[O-])cnc1SCCOc1ccc([N+](=O)[O-])cc1 | 100 (≈ 308 µM) | 10 (≈ 30.8 µM) | > 100 | 1 (≈ 3.08 µM) | 100 (≈ 308 µM) | 100 (≈ 308 µM) | inactive
28 | Cn1c([N+](=O)[O-])cnc1SCCOc1ccc(C#N)cc1 | – | 1 (≈ 3.29 µM) | 100 (≈ 329 µM) | 1 (≈ 3.29 µM) | 100 (≈ 329 µM) | 1 (≈ 3.29 µM) | inactive
29 | Br.CCOC(=O)c1ccc(OCCCCSc2nccn2C)cc1 | > 100 | 100 | > 100 | 100 | > 100 | 100 | –
30 | Br.Cn1ccnc1SCCOc1ccc(Br)cc1 | 100 | > 100 | 100 | > 100 | > 100 | > 100 | inactive
31 | Cn1cc([N+](=O)[O-])nc1SCCCCCCC(=O)O | > 100 | 100 (≈ 348 µM) | > 100 | 100 (≈ 348 µM) | > 100 | 100 (≈ 348 µM) | inactive
32 | Cn1c([N+](=O)[O-])cnc1[S+]([O-])CCOc1ccc(C#N)cc1 (stereo unspecified) | 100 (≈ 312 µM) | 10 (≈ 31.2 µM) | 100 (≈ 312 µM) | 100 (≈ 312 µM) | > 100 | 100 (≈ 312 µM) | inactive
33 | Cn1c([N+](=O)[O-])cnc1SCCCCCCC(=O)O | 1 (≈ 3.48 µM) | 1 (≈ 3.48 µM) | 0.1 (≈ 0.348 µM) | 1 (≈ 3.48 µM) | 1 (≈ 3.48 µM) | 10 (≈ 34.8 µM) | inactive
34 | Cn1c([N+](=O)[O-])cnc1SCCOc1ccc(Br)cc1 | 100 (≈ 279 µM) | 10 (≈ 27.9 µM) | > 100 | 10 (≈ 27.9 µM) | > 100 | 10 (≈ 27.9 µM) | inactive
35 | Cn1c([N+](=O)[O-])cnc1SCCCCCCCCCCC(=O)O | 10 (≈ 29.1 µM) | 10 (≈ 29.1 µM) | 0.1 (≈ 0.291 µM) | 10 (≈ 29.1 µM) | 10 (≈ 29.1 µM) | 10 (≈ 29.1 µM) | inactive
36 | Cn1c([N+](=O)[O-])cnc1SCCCOc1ccc(C(=O)O)cc1 | 1 (≈ 2.96 µM) | 1 (≈ 2.96 µM) | 1 (≈ 2.96 µM) | 1 (≈ 2.96 µM) | 10 (≈ 29.6 µM) | 10 (≈ 29.6 µM) | inactive
37 | Cn1c([N+](=O)[O-])cnc1SCCCCCCOc1ccc(C(=O)O)cc1 | 1 (≈ 2.64 µM) | 1 (≈ 2.64 µM) | 0.1 (≈ 0.264 µM) | 1 (≈ 2.64 µM) | 10 (≈ 26.4 µM) | 1 (≈ 2.64 µM) | inactive
38 | CCOC(=O)c1ccc(OCCCCSc2nccn2C)cc1 [listing 2 of 2 here] | > 100 | > 100 | > 100 | > 100 | > 100 | > 100 | –
39 | COC(=O)CCCCCCCCCC[S+]([O-])c1ncc([N+](=O)[O-])n1C (stereo unspecified) | > 100 | 100 (≈ 268 µM) | 100 (≈ 268 µM) | 100 (≈ 268 µM) | > 100 | 100 (≈ 268 µM) | inactive
40 | Cn1c([N+](=O)[O-])cnc1SCCCCCC(=O)O | 100 (≈ 366 µM) | 1 (≈ 3.66 µM) | 0.1 (≈ 0.366 µM) | 1 (≈ 3.66 µM) | 10 (≈ 36.6 µM) | 1 (≈ 3.66 µM) | inactive
41 | Cn1c([N+](=O)[O-])cnc1SCCOc1ccc(C(=O)O)cc1 [listing 2 of 2 here] | – | – | – | – | – | – | inactive
